Test results taken from ChEMBL document CHEMBL3407343, “Functionalized tetrahydro-1H-pyrido[4,3-b]indoles: a novel chemotype with Sirtuin 2 inhibitory activity” (Eur J Med Chem, 2015).
Calls of active or inactive are those of the source. The rule behind the calls is not given here.

Experiments:
Homo sapiens [1] = species: Homo sapiens; assay: Inhibition of protease (unknown origin) using deacetylated peptide as substrate assessed as luminescence at 25 uM after 30 mins relative to control; design: scale not given: the % may be the effect or the level left
[2] = Inhibition of luciferase (unknown origin) using deacetylated peptide as substrate assessed as luminescence at 25 uM after 30 mins relative to control; design: scale not given: the % may be the effect or the level left
[3] = Self-aggregation of the compound in PBS assessed as derived light scattering count rate at 1 uM at pH 7.4 (reference value: 15.5 +/- 0.4 kilocount/sec); type: physicochemical; details: buffer, pH 7.4, 1 µM
MDA-MB-231 [4] = assay: Induction of apoptosis in human MDA-MB-231 cells assessed as upregulation of cleaved caspase-3 protein expression at 2 to 8 uM after 24 hrs by Western blot analysis; type: functional, cell-based
Procedure, shortened: (§1)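 Cells seeded at 50,000 cells/mL in high-glucose DMEM containing compound (0.5% v/v DMSO) and incubated at 37 °C, 5% CO2: HepG2 6 h, MDA-MB-231 24 h. Washed cells were lysed on ice ≥20 min in Tris/NaCl/EDTA/Triton buffer with protease and phosphatase inhibitors, then protein measured by Bradford. SDS-PAGE blots were probed overnight at 4 °C with primary antibodies and detected by HRP/ECL, with re-probing after stripping. Each blot was repeated ≥3 times.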

[5] = Self-aggregation of the compound in PBS assessed as derived light scattering count rate at 10 uM at pH 7.4 (reference value: 15.5 +/- 0.4 kilocount/sec); type: physicochemical; details: buffer, pH 7.4, 10 µM
[6] = molecular target: T1, NAD-dependent protein deacetylase sirtuin-2 (Homo sapiens) (UniProt Q8IXJ6); assay: Inhibition of SIRT2 in human HepG2 cells assessed as increase in acetylated p53 at Lys382 and alpha-tubulin level at 2 to 4 uM after 6 hrs by Western blot analysis; type: cell-based; procedure, shortened: as §1
T1 sequence (whole entry): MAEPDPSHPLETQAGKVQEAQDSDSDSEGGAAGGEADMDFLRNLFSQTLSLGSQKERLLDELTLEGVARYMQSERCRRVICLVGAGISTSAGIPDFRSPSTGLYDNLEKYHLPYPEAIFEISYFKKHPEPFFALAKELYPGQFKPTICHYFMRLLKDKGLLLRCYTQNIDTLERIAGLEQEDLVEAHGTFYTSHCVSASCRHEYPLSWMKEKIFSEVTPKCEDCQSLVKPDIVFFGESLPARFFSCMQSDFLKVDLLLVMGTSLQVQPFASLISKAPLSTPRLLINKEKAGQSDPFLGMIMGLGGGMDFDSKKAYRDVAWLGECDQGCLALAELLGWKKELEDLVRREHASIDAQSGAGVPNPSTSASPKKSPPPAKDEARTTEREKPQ

[7] = molecular target: T2, NAD-dependent protein deacetylase sirtuin-1 (Homo sapiens, UniProt Q96EB6); assay: Inhibition of human recombinant SIRT1 assessed as deacetylation of N-acetyl lysine residue in p53 (317 to 320) after 30 mins by luciferase-mediated luminescence assay
T2 sequence (Q96EB6 whole entry): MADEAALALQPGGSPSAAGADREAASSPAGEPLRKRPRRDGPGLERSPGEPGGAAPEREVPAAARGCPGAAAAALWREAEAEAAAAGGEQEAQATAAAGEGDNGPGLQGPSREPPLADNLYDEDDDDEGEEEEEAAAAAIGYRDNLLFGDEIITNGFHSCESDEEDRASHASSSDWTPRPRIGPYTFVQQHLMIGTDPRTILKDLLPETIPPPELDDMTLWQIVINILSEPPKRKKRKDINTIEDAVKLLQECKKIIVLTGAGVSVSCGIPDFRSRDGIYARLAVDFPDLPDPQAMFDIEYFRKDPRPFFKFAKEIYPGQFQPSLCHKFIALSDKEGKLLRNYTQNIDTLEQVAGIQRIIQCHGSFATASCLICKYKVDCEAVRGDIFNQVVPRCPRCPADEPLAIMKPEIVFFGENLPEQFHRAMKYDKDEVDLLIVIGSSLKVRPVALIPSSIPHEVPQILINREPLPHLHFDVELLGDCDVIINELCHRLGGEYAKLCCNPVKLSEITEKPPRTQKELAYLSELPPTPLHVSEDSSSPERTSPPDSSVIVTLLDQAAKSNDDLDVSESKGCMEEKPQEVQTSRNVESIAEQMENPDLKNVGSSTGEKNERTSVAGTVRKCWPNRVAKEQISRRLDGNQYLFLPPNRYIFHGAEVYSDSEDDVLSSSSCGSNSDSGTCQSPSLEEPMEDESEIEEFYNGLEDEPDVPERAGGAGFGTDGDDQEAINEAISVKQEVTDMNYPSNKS

Homo sapiens [8] = species: Homo sapiens; assay: Inhibition of protease (unknown origin) using deacetylated peptide as substrate assessed as luminescence at 10 uM after 30 mins relative to control; design: scale not given: the % may be the effect or the level left
Procedure, shortened: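 Counter-screen without sirtuin: compound from DMSO stock diluted in Sirt-Glo buffer, then Sirt-Glo reagent added carrying non-acetylated control peptide. DMSO was 2.5% v/v. Mixed by shaking 30 min at 25 °C, then luminescence read. Result is % of control (peptide plus reagent in vehicle) after subtracting the vehicle-only blank.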

MDA-MB-231 [9] = assay: Induction of apoptosis in human MDA-MB-231 cells assessed as upregulation of cleaved PARP protein expression at 2 to 8 uM after 24 hrs by Western blot analysis; type: functional, cell-based; procedure, shortened: as §1

Question: Which results are given for `CCCCCCCCn1c2c(c3cc(-c4ccc(S(C)(=O)=O)cc4)ccc31)CNCC2`?
Answer: Activity (Homo sapiens [1]): 94.9%; Activity [2]: 94.9%; Activity [3]: 15.6 kC/sec; Activity (MDA-MB-231 [4]): Active; Activity [5]: 95 kC/sec; inhibition [6]: Active; IC50 [7]: 16.7 µM; Activity (Homo sapiens [8]): 96.5%; Activity (MDA-MB-231 [9]): Active
